Reference: ChEMBL document CHEMBL4414556, “Antiproliferative Acylated Glycerols from New Zealand Propolis” (2019)

What was measured:
Type in all cases: functional
[1] = system: NCI-N87; experiment: Antiproliferative activity against human NCI-N87 cells assessed as cell growth inhibition at 110 uM by MTT assay relative to control
Method in brief: (§1)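 Cells revived from cryostorage and grown under supplier-recommended conditions with test samples. Working solutions were made in 15% EtOH/Hank's balanced saline at 2 mg/mL solids. Final well concentrations were 110, 55 or 22 μM, and the 5-fluorouracil reference was run at 450, 150 and 50 nM. MTT viability read after incubation, expressed as % proliferation versus a cells-only control, with six replicates.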

[2] = system: DLD-1; experiment: Antiproliferative activity against human DLD1 cells assessed as cell growth inhibition at 110 uM by MTT assay relative to control; method in brief: as §1
[3] = system: KYSE-30; experiment: Antiproliferative activity against human KYSE-30 cells assessed as cell growth inhibition at 110 uM by MTT assay relative to control; method in brief: as §1
[4] = system: NCI-N87; experiment: Antiproliferative activity against human NCI-N87 cells assessed as cell growth inhibition at 450 nM by MTT assay relative to control
Method in brief: (§2)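 Cells revived from cryostorage and cultured under supplier-recommended conditions with test or reference samples. Working solutions at 2 mg/mL solids in 15% EtOH/Hank's balanced saline. 5-Fluorouracil positive control at final well concentrations of 450, 150 and 50 nM. MTT viability read-out after incubation, expressed as percentage proliferation versus cells-only control; six replicates for test and control.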

[5] = system: KYSE-30; experiment: Antiproliferative activity against human KYSE-30 cells assessed as cell growth inhibition at 450 nM by MTT assay relative to control; method in brief: as §2
[6] = system: DLD-1; experiment: Antiproliferative activity against human DLD1 cells assessed as cell growth inhibition at 450 nM by MTT assay relative to control; method in brief: as §2
[7] = system: DLD-1; experiment: Antiproliferative activity against human DLD1 cells assessed as cell growth inhibition at 55 uM by MTT assay relative to control; method in brief: as §1
[8] = system: NCI-N87; experiment: Antiproliferative activity against human NCI-N87 cells assessed as cell growth inhibition at 55 uM by MTT assay relative to control; method in brief: as §1
[9] = system: KYSE-30; experiment: Antiproliferative activity against human KYSE-30 cells assessed as cell growth inhibition at 22 uM by MTT assay relative to control; method in brief: as §1
[10] = system: KYSE-30; experiment: Antiproliferative activity against human KYSE-30 cells assessed as cell growth inhibition at 55 uM by MTT assay relative to control; method in brief: as §1
[11] = system: NCI-N87; experiment: Antiproliferative activity against human NCI-N87 cells assessed as cell growth inhibition at 22 uM by MTT assay relative to control; method in brief: as §1

Row | Structure (SMILES) | inhibition at 110 µM [1] [%] | inhibition at 110 µM [2] [%] | inhibition at 110 µM [3] [%] | inhibition at 0.45 µM [4] [%] | inhibition at 0.45 µM [5] [%] | inhibition at 0.45 µM [6] [%] | inhibition at 55 µM [7] [%] | inhibition at 55 µM [8] [%] | inhibition at 22 µM [9] [%] | inhibition at 55 µM [10] [%] | inhibition at 22 µM [11] [%]
1 | CCCCCCCCCCCCC[C@@H](O)CCCC[C@@H](O)CC(=O)OCC(O)COC(C)=O (stereo not given in full) | 100 | 91 | 29 | – | – | – | – | – | – | – | –
2 | O=c1[nH]cc(F)c(=O)[nH]1 [FLUOROURACIL] | – | – | – | 8 | 17 | 21 | – | – | – | – | –
3 | CCCCCCCCCCCCCCCC(=O)OCC(O)CO (stereo not given) [GLYCEROL MONOPALMITATE] | 100 | 72 | 75 | – | – | – | – | – | – | – | –
4 | CCCCCCCCCCCC[C@@H](O)CCCC[C@@H](O)CC(=O)OCC(O)COC(C)=O (stereo not given in full) | 100 | 94 | 52 | – | – | – | 13 | 86 | 9 | 50 | 39
5 | CCCCCCCCCCCC[C@@H](O)CCCC[C@@H](O)CC(=O)OCC(O)CO (stereo not given in full) | 100 | 80 | 52 | – | – | – | – | – | – | – | –
